Measured values published in ChEMBL document CHEMBL1250448, “Inhibitor hijacking of Akt activation” (Nat Chem Biol, 2009).

These compounds were tested against Ephrin type-A receptor 4 (Homo sapiens) (UniProt P54764) (assay: Inhibition of EPHA4 at 1 uM in presence of 100 uM ATP by Select Screen kinase assay relative to untreated control).
Outline: (§1)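 Single-point screen at 1 μM against a panel of 220 purified kinases, run by Invitrogen staff as a SelectScreen profiling service. Read-out is percent inhibition of kinase activity.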

Sequence of Ephrin type-A receptor 4 (Homo sapiens) (P54764 whole entry): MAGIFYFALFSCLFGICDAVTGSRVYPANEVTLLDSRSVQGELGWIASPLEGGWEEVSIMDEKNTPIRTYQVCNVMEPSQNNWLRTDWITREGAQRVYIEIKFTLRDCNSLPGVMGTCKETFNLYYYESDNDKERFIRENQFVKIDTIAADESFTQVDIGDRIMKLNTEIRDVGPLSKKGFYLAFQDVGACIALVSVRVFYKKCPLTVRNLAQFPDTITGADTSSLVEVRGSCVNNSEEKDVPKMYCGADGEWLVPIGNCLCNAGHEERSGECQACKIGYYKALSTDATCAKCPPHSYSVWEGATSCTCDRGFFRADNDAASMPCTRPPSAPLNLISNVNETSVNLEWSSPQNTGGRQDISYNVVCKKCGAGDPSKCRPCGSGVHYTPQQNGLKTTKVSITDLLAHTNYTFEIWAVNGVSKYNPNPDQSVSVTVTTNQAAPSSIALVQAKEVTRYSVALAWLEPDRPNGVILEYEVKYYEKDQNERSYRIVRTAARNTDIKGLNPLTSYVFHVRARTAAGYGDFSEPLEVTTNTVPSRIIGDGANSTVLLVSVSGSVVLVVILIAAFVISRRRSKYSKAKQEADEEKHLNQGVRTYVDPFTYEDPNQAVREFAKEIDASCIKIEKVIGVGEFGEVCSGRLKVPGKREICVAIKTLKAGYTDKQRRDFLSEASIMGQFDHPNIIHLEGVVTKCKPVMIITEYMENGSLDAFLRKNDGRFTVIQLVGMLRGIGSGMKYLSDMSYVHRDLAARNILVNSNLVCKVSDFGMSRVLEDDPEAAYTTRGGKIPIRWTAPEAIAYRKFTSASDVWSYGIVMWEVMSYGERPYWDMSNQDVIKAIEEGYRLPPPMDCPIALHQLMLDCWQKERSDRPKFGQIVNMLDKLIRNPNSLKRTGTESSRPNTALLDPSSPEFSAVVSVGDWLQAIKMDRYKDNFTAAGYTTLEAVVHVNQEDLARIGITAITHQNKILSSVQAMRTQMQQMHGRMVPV

Structure (SMILES) | inhibition [%]
COc1ccccc1N1CCN(c2ncnc3[nH]nc(Br)c23)CC1 | 9
O=C(NCCCNc1nc(Nc2cccc(NC(=O)N3CCCC3)c2)ncc1I)c1cccs1 | 11
Cc1n[nH]c2ccc(-c3cncc(OC[C@@H](N)Cc4c[nH]c5ccccc45)c3)cc12 | -4

What follows are compounds tested against T1, Cytoplasmic tyrosine-protein kinase BMX (Homo sapiens) (UniProt P51813) (assay: Inhibition of BMX at 1 uM in presence of 10 uM ATP by Select Screen kinase assay relative to untreated control).
T1 sequence (whole entry): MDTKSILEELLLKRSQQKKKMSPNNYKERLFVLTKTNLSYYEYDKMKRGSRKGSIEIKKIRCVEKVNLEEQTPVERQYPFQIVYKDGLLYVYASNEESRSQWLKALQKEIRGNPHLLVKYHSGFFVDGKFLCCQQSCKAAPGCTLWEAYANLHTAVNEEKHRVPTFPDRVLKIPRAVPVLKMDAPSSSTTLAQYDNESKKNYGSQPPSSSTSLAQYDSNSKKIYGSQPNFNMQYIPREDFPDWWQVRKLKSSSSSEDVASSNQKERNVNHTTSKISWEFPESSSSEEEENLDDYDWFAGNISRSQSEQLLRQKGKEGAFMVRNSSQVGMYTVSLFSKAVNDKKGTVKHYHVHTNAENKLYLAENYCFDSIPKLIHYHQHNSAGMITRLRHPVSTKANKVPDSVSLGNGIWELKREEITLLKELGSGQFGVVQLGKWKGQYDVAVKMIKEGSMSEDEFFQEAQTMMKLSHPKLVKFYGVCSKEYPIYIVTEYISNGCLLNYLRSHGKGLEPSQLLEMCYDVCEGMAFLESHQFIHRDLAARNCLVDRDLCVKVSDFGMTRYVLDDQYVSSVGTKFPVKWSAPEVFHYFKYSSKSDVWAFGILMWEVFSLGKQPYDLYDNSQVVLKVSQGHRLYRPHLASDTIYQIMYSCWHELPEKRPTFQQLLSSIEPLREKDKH
Outline: as §1

Structure (SMILES) | inhibition [%]
COc1ccccc1N1CCN(c2ncnc3[nH]nc(Br)c23)CC1 | 18
O=C(NCCCNc1nc(Nc2cccc(NC(=O)N3CCCC3)c2)ncc1I)c1cccs1 | 39
Cc1n[nH]c2ccc(-c3cncc(OC[C@@H](N)Cc4c[nH]c5ccccc45)c3)cc12 | -2

The compounds below were run on Hepatocyte growth factor receptor (Homo sapiens), P08581 [M1250T] (assay: Inhibition of MET M1250T mutant at 1 uM in presence of 10 uM ATP by Select Screen kinase assay relative to untreated control).
Outline: (§2)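 Single-concentration profiling at 1 μM against a panel of 220 purified kinases, run as an outsourced SelectScreen kinase profiling service. Activity is expressed as percent inhibition.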

Sequence of Hepatocyte growth factor receptor (Homo sapiens), P08581 [M1250T] (P08581 whole entry M1250T): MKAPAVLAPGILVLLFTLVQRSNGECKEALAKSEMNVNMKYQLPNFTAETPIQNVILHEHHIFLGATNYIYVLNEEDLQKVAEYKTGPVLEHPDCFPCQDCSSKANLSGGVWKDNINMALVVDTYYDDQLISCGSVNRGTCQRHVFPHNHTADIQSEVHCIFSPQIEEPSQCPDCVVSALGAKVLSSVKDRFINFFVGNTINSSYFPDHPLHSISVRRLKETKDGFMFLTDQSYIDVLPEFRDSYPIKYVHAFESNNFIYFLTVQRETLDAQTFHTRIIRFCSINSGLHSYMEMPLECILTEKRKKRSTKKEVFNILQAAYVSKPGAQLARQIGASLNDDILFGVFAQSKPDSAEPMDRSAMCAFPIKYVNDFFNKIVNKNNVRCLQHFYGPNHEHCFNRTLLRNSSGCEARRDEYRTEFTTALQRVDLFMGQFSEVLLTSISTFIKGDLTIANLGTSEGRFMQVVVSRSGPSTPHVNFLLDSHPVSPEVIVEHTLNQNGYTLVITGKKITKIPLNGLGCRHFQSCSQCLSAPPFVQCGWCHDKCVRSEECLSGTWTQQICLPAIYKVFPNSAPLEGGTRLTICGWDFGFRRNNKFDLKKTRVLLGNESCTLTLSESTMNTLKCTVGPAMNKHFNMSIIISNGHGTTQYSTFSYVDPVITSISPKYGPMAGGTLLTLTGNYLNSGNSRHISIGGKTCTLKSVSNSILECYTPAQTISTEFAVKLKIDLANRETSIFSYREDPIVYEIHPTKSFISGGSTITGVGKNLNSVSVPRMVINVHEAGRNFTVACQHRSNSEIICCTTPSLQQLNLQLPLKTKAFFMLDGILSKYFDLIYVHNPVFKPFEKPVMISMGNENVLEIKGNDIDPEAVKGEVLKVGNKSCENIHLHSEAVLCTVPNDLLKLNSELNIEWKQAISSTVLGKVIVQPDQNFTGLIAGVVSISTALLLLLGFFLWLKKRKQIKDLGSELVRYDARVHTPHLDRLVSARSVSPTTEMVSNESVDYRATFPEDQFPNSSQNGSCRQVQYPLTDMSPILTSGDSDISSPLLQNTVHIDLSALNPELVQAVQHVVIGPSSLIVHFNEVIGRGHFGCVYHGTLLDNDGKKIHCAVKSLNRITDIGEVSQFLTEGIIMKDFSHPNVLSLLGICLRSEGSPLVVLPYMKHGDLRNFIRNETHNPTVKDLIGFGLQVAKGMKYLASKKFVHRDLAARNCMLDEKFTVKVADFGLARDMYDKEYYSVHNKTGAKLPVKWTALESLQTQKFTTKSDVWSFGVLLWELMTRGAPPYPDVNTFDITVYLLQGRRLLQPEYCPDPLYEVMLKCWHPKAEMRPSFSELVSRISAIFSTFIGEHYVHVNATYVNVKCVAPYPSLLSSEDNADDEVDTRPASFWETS

Structure (SMILES) | inhibition [%]
COc1ccccc1N1CCN(c2ncnc3[nH]nc(Br)c23)CC1 | 3
O=C(NCCCNc1nc(Nc2cccc(NC(=O)N3CCCC3)c2)ncc1I)c1cccs1 | 11
Cc1n[nH]c2ccc(-c3cncc(OC[C@@H](N)Cc4c[nH]c5ccccc45)c3)cc12 | 5

What follows are compounds tested against T2, Inhibitor of nuclear factor kappa-B kinase subunit beta (Homo sapiens) (UniProt O14920) (assay: Inhibition of IKBKB at 1 uM in presence of 10 uM ATP by Select Screen kinase assay relative to untreated control).
T2 sequence (whole entry): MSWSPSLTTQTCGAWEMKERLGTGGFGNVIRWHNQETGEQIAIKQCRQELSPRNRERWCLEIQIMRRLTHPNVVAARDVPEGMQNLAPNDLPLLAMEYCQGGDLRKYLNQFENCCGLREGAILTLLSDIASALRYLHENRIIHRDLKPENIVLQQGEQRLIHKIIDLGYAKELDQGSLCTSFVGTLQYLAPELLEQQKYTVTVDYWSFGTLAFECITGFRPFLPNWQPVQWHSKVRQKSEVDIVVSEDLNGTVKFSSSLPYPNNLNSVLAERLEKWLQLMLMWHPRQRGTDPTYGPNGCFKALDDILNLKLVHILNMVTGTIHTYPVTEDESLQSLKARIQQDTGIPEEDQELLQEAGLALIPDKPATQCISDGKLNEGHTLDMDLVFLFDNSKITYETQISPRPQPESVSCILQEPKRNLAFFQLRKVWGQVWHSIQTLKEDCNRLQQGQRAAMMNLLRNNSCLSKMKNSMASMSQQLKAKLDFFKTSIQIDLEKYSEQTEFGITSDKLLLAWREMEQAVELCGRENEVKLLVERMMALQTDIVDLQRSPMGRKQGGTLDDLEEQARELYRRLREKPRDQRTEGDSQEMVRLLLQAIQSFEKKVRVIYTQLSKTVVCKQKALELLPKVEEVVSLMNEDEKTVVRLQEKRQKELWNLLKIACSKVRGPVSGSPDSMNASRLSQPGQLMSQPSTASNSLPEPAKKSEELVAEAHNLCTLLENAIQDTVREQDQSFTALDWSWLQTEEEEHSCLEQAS
Outline: as §2

Structure (SMILES) | inhibition [%]
COc1ccccc1N1CCN(c2ncnc3[nH]nc(Br)c23)CC1 | 2
O=C(NCCCNc1nc(Nc2cccc(NC(=O)N3CCCC3)c2)ncc1I)c1cccs1 | 6
Cc1n[nH]c2ccc(-c3cncc(OC[C@@H](N)Cc4c[nH]c5ccccc45)c3)cc12 | 11

These compounds were tested against Mitogen-activated protein kinase 1 (Homo sapiens) (UniProt P28482) (assay: Inhibition of MAPK1 at 1 uM in presence of 10 uM ATP by Select Screen kinase assay relative to untreated control).
Outline: as §2

Sequence of Mitogen-activated protein kinase 1 (Homo sapiens) (P28482 whole entry): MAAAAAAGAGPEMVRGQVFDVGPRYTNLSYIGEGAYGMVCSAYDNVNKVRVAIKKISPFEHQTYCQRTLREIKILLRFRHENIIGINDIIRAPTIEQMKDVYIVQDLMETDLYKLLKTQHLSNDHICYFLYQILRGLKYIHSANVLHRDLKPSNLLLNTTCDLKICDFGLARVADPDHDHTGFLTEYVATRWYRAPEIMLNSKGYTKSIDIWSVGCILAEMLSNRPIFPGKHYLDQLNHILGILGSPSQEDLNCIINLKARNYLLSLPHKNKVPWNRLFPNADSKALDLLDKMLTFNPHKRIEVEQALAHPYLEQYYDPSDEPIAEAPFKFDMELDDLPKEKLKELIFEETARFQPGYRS

Structure (SMILES) | inhibition [%]
COc1ccccc1N1CCN(c2ncnc3[nH]nc(Br)c23)CC1 | 11
O=C(NCCCNc1nc(Nc2cccc(NC(=O)N3CCCC3)c2)ncc1I)c1cccs1 | 52
Cc1n[nH]c2ccc(-c3cncc(OC[C@@H](N)Cc4c[nH]c5ccccc45)c3)cc12 | 61

Each compound was assayed against Aurora kinase C (Homo sapiens) (UniProt Q9UQB9) (assay: Inhibition of AURKC at 1 uM in presence of 10 uM ATP by Select Screen kinase assay relative to untreated control).
Sequence of Aurora kinase C (Homo sapiens) (Q9UQB9 whole entry, looked up): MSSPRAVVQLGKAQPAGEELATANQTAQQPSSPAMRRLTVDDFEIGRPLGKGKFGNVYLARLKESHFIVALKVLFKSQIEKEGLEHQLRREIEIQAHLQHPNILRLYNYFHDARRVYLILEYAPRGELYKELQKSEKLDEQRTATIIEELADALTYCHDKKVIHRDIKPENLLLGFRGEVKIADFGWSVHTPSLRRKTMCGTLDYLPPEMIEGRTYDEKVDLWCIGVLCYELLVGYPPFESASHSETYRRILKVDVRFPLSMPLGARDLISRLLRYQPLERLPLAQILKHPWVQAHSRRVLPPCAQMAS

Structure (SMILES) | inhibition [%]
COc1ccccc1N1CCN(c2ncnc3[nH]nc(Br)c23)CC1 | 16
O=C(NCCCNc1nc(Nc2cccc(NC(=O)N3CCCC3)c2)ncc1I)c1cccs1 | 96
Cc1n[nH]c2ccc(-c3cncc(OC[C@@H](N)Cc4c[nH]c5ccccc45)c3)cc12 | 17

Each compound was assayed against PAS domain-containing serine/threonine-protein kinase (Homo sapiens) (UniProt Q96RG2) (assay: Inhibition of PASK at 1 uM in presence of 10 uM ATP by Select Screen kinase assay relative to untreated control).
Outline: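 Commercial SelectScreen profiling panel of 220 purified kinases. Each kinase was tested at a single inhibitor concentration of 1 μM, and activity was expressed as percent inhibition.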

Sequence of PAS domain-containing serine/threonine-protein kinase (Homo sapiens) (Q96RG2 whole entry, the tested form may be a part): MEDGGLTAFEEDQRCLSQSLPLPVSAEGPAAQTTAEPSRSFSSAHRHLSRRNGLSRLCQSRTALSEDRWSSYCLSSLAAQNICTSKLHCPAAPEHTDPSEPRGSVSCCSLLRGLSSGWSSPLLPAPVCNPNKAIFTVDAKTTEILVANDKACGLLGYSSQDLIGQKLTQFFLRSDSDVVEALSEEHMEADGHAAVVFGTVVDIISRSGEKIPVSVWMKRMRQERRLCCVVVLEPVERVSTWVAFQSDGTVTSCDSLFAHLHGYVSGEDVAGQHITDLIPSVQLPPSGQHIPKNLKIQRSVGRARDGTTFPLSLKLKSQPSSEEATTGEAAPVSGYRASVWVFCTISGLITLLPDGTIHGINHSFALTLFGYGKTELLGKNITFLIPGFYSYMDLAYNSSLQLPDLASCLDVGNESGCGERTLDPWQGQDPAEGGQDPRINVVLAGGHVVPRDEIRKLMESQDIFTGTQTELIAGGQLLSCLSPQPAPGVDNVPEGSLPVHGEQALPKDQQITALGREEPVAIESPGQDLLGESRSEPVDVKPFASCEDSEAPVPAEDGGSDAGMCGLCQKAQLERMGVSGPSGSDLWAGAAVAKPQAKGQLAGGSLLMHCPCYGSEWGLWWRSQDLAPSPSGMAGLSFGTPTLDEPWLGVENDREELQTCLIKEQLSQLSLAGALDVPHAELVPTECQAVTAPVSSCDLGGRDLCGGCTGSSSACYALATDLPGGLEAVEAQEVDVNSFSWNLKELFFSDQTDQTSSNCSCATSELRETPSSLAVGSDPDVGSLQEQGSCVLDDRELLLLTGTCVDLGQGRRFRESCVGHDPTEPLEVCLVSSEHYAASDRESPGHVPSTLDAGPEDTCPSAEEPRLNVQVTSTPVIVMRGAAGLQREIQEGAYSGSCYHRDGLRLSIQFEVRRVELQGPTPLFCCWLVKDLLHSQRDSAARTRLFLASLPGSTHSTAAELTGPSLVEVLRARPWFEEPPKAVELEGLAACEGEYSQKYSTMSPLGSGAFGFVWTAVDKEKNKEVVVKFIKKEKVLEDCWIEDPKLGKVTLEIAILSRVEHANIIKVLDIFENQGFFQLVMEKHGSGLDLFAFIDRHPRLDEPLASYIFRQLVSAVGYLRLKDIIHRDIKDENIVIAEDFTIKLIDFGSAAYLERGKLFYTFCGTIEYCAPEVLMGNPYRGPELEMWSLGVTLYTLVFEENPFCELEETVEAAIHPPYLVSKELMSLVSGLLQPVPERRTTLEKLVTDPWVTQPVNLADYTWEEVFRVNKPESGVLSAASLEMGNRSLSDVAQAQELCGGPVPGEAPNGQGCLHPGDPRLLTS

Structure (SMILES) | inhibition [%]
COc1ccccc1N1CCN(c2ncnc3[nH]nc(Br)c23)CC1 | 1
O=C(NCCCNc1nc(Nc2cccc(NC(=O)N3CCCC3)c2)ncc1I)c1cccs1 | 3
Cc1n[nH]c2ccc(-c3cncc(OC[C@@H](N)Cc4c[nH]c5ccccc45)c3)cc12 | 36
